Published values of several laboratories.
Target: Serine/threonine-protein kinase PRP4 homolog (PRPF4B, Homo sapiens, UniProt Q13523)

| SMILES | effect on | technique | concentration | remaining binding [%] |
| --- | --- | --- | --- | --- |
| N[C@H]1CCN(c2nccc(-c3cnn4ncccc34)n2)C1 | binding |  | 1 µM | 82 |
| FC(F)(F)c1ccc2c(c1)nc(-c1cccnc1)n2C1CC1 | cell-free assay | competition with immobilised ligand | 1 µM | 98 |
| CN(CCCC(F)(F)F)c1nccc(-c2cnn3ncccc23)n1 | binding |  | 1 µM | 100 |
| O=C(NCc1ncc(C(F)(F)F)cc1Cl)c1ccc2c(c1)C1(CCS(=O)(=O)CC1)[C@@H](C1CC1)N2S(=O)(=O)c1ccc(F)cc1 | cell-free assay | competition with immobilised ligand | 1 µM | 84 |
| O=C(NCCCN1CCOCC1)c1ccc(Nc2ncc(Cl)c(-c3ccc(Cl)s3)n2)cc1 | binding | competition with immobilised ligand | 1 µM | 22 |
| C=CC(=O)N1CCC(C(=O)NCC(=O)N2CCN(c3nc(-c4cnc(N)nc4C(F)F)nc(N4CCOCC4)n3)CC2)CC1 | binding | competition with immobilised ligand | 1 µM | 100 |
| c1cnn2ncc(-c3ccnc(N4CCC45COC5)n3)c2c1 | binding |  | 1 µM | 84 |
| CC(C)(O)c1cncc(-c2nc3ccc(F)cc3n2C2CC2)c1 | cell-free assay | competition with immobilised ligand | 1 µM | 58 |
| FC(F)(F)Oc1cccc(-c2cnc3ccc(-c4ccncc4)nn23)c1 | cell-free assay | competition with immobilised ligand | 5 µM | 71 |
| CN(c1nccc(-c2cnn3ncccc23)n1)C1CC1 | binding |  | 1 µM | 100 |
| O=c1nc(-c2ccccn2)sc2ccccc12 | binding | competition with immobilised ligand | 1 µM | 71 |
| CN(C)c1ncc(F)c(-c2cnn3ncccc23)n1 | binding |  | 1 µM | 100 |
| COc1cnc(Nc2cccc(S(N)(=O)=O)c2)nc1N1CCN(c2ccccc2)C(=O)C1 | binding | competition with immobilised ligand | 1 µM | 100 |
| O=C(NCCCN1CCOCC1)c1ccc(Nc2nccc(-c3cc4ccccc4s3)n2)cc1 | binding | competition with immobilised ligand | 1 µM | 6.8 |
| Cc1nccc(COC(=O)N2C[C@@H]3[C@@H](CNC(=O)c4ccc5[nH]nnc5c4)[C@@H]3C2)n1 | cell-free assay | competition with immobilised ligand | 1 µM | 95 |
| F[C@@H]1CCN(c2nccc(-c3cnn4ncccc34)n2)C1 | binding |  | 1 µM | 100 |
| COc1ncc2cc3ccccc3nc2c1C#N | cell-free assay | competition with immobilised ligand | 5 µM | 100 |
| Cc1c(NC(=O)c2cc(C(N)=O)nc3cc(F)ccc23)c(C(F)(F)F)nn1Cc1ccc(C(C)(C)C)cc1 | cell-free assay | competition with immobilised ligand | 1 µM | 73 |
| C[C@H]1CCN(c2nccc(-c3cnn4ncccc34)n2)C1 | binding |  | 1 µM | 53 |
| O=C(NCCCC1CCCCC1)c1ccc(CNC(=O)c2cnn(-c3ccccc3)c2C(F)(F)F)cc1 | cell-free assay | competition with immobilised ligand | 0.1 µM | 100 |
| O=C(Nc1c[nH]nc1C(=O)NC1CCNCC1)c1cc(F)cc(F)c1 | binding | competition with immobilised ligand | 1 µM | 82 |
| O=C(c1ccc(Nc2ncc(Cl)c(-c3ccc(Cl)s3)n2)cc1)N1CCC(N2CCCC2)CC1 | binding | competition with immobilised ligand | 1 µM | 19 |
